One experiment relates to HFF. The experiment in a line: Visual cytotoxicity was scored on HFF cells at time of HCMV plaque enumeration. The format is functional, cell-based. The following applies: Homo sapiens. Put shortly:
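Stationary HFF cells from the HCMV plaque assay, not affected by virus, inspected microscopically for cytotoxicity when plaques were counted after 7 days at 37 °C with compound at four to eight concentrations.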

The subject of experiment [1] is Human betaherpesvirus 5. Description: Concentration required for 50% inhibition of HCMV replication was measured using a Plaque reduction assay. The format is functional, organism-based. Put shortly:
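HFF cells in 24-well dishes infected with about 100 pfu of HCMV (Towne) per cm² cell sheet. After adsorption, compound in growth medium added to duplicate wells at four to eight concentrations. Incubated 7 days at 37 °C, then crystal violet fixing/staining and microscopic plaque counts. IC50 by linear regression of % plaque reduction against log concentration.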

A further experiment deals with Human alphaherpesvirus 1. The experiment in a line: Antiviral activity was measured by plaque assay against HSV-1 virus by ELISA method. The format is functional, organism-based. Put shortly:
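HSV-1 (KOS strain) ELISA in BSC-1 cells, 10 000 per well in MEM(E) + 10% calf serum, seeded overnight at 37 °C. Drug in quadruplicate wells plus virus at 100 pfu/well, 3 days at 37 °C. Read-out: HRP-conjugated rabbit anti-HSV-1 antibody with TMB substrate, stopped with H2SO4, absorbance at 450 and 570 nm. IC50 from linear regression of % inhibition against log concentration.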

Experiment [2] deals with Human betaherpesvirus 5. Description: Concentration required for 90% inhibition of HCMV replication was measured using a yield reduction assay. Format: functional. In a few lines:
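HFF monolayers in 96-well dishes infected with HCMV (Towne) at moi 0.5 to 1 pfu per cell. Compound serially diluted 1:3, 100 to 0.14 μM, in duplicate. 7 days at 37 °C, then one freeze-thaw cycle. Progeny titred by 1:3 serial dilution onto fresh HFF monolayers with plaque counts. IC90 by regression of % inhibition against log concentration.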

A further experiment has as its system KB. Description: Inhibition of KB cell growth was determined. The format is functional, cell-based. The following applies: Homo sapiens. In a few lines:
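KB cells seeded at 3000–5000 per well, overnight at 37 °C. Compound added in quadruplicate at six to eight concentrations, 48 h at 37 °C in CO2 (two population doublings). Ethanol fixation, 0.1% crystal violet staining, acidified-ethanol elution, absorbance at 570 nm. IC50 by linear regression against log concentration.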

pIC50: −log10 of the molar value.

As for `Nc1cc2[nH]c(Cl)nc2cc1I`, the pIC50 with HFF, with Human betaherpesvirus 5 [1] and in the experiment with Human alphaherpesvirus 1 was < 4.00 throughout.

With `O=[N+]([O-])c1cc2[nH]c(Cl)nc2cc1I`, the IC90 in the experiment on Human betaherpesvirus 5 [2] was determined as 7 µM. Further, the negative-log IC50 (pIC50) in the experiment with HFF is 5.00; in the experiment on Human betaherpesvirus 5 [1], 5.55; in the experiment with Human alphaherpesvirus 1, 4.60.

With `Nc1cc2[nH]c(Cl)nc2cc1[N+](=O)[O-]`, the negative-log IC50 (pIC50) in the experiment with HFF was < 4.00; in the experiment with Human betaherpesvirus 5 [1] it was < 4.00; in the experiment with Human alphaherpesvirus 1, 4.05.

As to `Fc1cc2nc(Cl)[nH]c2cc1F`, the negative-log IC50 (pIC50) in the experiment on HFF, in the experiment with KB and in the experiment on Human betaherpesvirus 5 [1] was < 4.00 each time.

Turning to `Clc1nc2cc(I)c(I)cc2[nH]1`, the pIC50 is 4.49 in the experiment with HFF and 4.70 with Human betaherpesvirus 5 [1].

Regarding `Clc1nc2cc(Br)c(Br)cc2[nH]1`, the pIC50 with HFF was 4.49; in the experiment on KB, 4.46; in the experiment with Human betaherpesvirus 5 [1] it was 5.07; in the experiment on Human alphaherpesvirus 1, 4.19.

In turn, `OC[C@H]1O[C@@H](n2c(Cl)nc3cc(Cl)c(Cl)cc32)[C@H](O)[C@@H]1O` returned an IC90 in the experiment with Human betaherpesvirus 5 [2] of 1.4 µM.

Consider `OC[C@H]1OC(n2c(Cl)nc3cc(I)c(I)cc32)[C@H](O)[C@@H]1O` (some centres not stated), for which the 90% effect level in the experiment with Human betaherpesvirus 5 [2] (IC90) was put at 2.2 µM. The pIC50 was 4.89 with HFF, 4.57 in the experiment with KB, 5.60 in the experiment with Human betaherpesvirus 5 [1] and 4.24 with Human alphaherpesvirus 1.

Regarding `Cc1cc2nc(Cl)n(C3O[C@H](CO)[C@@H](O)[C@H]3O)c2cc1C` (some centres not stated), the negative logarithm of the IC50 (pIC50) with HFF, in the experiment with KB, in the experiment on Human betaherpesvirus 5 [1] and with Human alphaherpesvirus 1 was < 4.00 throughout.

For `OC[C@H]1OC(n2c(Cl)nc3cc(F)c(F)cc32)[C@H](O)[C@@H]1O` (some centres not stated), it took 75 µM to reach the 90% level with Human betaherpesvirus 5 [2] (IC90). The negative-log IC50 (pIC50) with HFF, in the experiment on KB, with Human betaherpesvirus 5 [1] and with Human alphaherpesvirus 1 was < 4.00 each time.

The molecule `OC[C@H]1OC(n2c(Cl)nc3cc(Br)c(Br)cc32)[C@H](O)[C@@H]1O` (some centres not stated) yielded a 90% effect concentration (IC90) in the experiment on Human betaherpesvirus 5 [2] of 1.3 µM. The pIC50 in the experiment with HFF is 4.36; in the experiment with KB, 4.06; with Human betaherpesvirus 5 [1], 5.42; in the experiment on Human alphaherpesvirus 1, < 4.00.

Take `OC[C@H]1OC(n2c(Cl)nc3ccccc32)[C@H](O)[C@@H]1O` (some centres not stated): the 90% effect concentration (IC90) in the experiment on Human betaherpesvirus 5 [2] is > 100 µM. Moreover, the negative-log IC50 (pIC50) in the experiment with HFF, with KB and in the experiment with Human betaherpesvirus 5 [1] was < 4.00 in each case.

With `O=C(O)P(=O)(O)O` [FOSCARNET], the negative logarithm of the IC50 (pIC50) in the experiment on HFF is < 4.00.

For `Nc1nc2c(ncn2COC(CO)CO)c(=O)[nH]1` [GANCICLOVIR], the 90% effect concentration (IC90) with Human betaherpesvirus 5 [2] was determined as 1.6 µM. For the same molecule, the negative logarithm of the IC50 (pIC50) in the experiment on HFF and in the experiment on KB was < 4.00 in each case.
